Assay [1] relates to Jurkat. In words: Cytotoxicity against human Jurkat cells assessed as growth inhibition after 72 hrs by MTT assay. The class given is functional. The essentials:
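Cells were grown in medium with 10% heat-inactivated FBS plus penicillin/streptomycin: RPMI-1640 for Jurkat and CEM, DMEM for A-431, HAM's F12 for LoVo. The doxorubicin-resistant LoVo subclone was kept with 0.1 µg/mL doxorubicin. Cells were seeded at 5x10^3 per well and pre-incubated 24 h at 37 °C.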
(In general: Tetrazolium dyes change colour on reduction, which living cells bring about.)

Assay [2] is described as follows: Cytotoxicity against human HCT15 cells assessed as growth inhibition after 72 hrs by MTT assay. Format: functional. As to conditions: HCT-15, 72 h.
For the next assay, the system named is SR. Kind of assay: Cytotoxicity against human SR cells assessed as growth inhibition after 72 hrs by MTT assay. The class given is functional. The gist of the method:
(§1)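 NCI 60-cell-line panel screen. Compounds were tested at 5 concentrations in 10-fold dilution (10^-4 to 10^-8 M) across the full panel. GI50 was taken as the molar concentration giving 50% inhibition of net cell growth.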

For the next assay, the system named is MDA-MB-435. In words: Cytotoxicity against human MDA-MB-435 cells assessed as growth inhibition after 72 hrs by MTT assay. The class given is functional. The note with it: MDA-MB-435, 72 h.
The next assay deals with SK-MEL-5. In words: Cytotoxicity against human SK-MEL-5 cells assessed as growth inhibition after 72 hrs by MTT assay. The note with it: SK-MEL-5, 72 h. The class given is functional. The essentials:
as §1

Assay [3] is described as follows: Cytotoxicity against human UACC257 cells assessed as growth inhibition after 72 hrs by MTT assay. The note with it: UACC-257, 72 h. Format: functional. The essentials:
as §1

A further assay concerns BT-549. In words: Cytotoxicity against human BT549 cells assessed as growth inhibition after 72 hrs by MTT assay. The class given is functional. The note with it: BT-549, 72 h.
The subject of the next assay is HOP-92. In words: Cytotoxicity against human HOP92 cells assessed as growth inhibition after 72 hrs by MTT assay. The class given is functional. The note with it: HOP-92, 72 h.
In the next assay the test system is NCI-H460. Kind of assay: Cytotoxicity against human NCI-H460 cells assessed as growth inhibition after 72 hrs by MTT assay. Format: functional. As to conditions: NCI-H460, 72 h.
Assay [4] can be described thus: Cytotoxicity against human EKVX cells assessed as growth inhibition after 72 hrs by MTT assay. The class given is functional.
The next assay has as its system SNB-19. In words: Cytotoxicity against human SNB19 cells assessed as growth inhibition after 72 hrs by MTT assay. Format: functional. The note with it: SNB-19, 72 h. The gist of the method:
as §1

In assay [5] the test system is Jurkat. Kind of assay: Cell cycle arrest in human Jurkat cells assessed as accumulation at S phase at 0.5 uM after 24 hrs by propidium iodide staining-based flow cytometry (reference value: 15.5%). The class given is functional. In general terms: Flow cytometry measures light scatter and fluorescence of single cells or particles in a stream.
For the next assay, the system named is CCRF-CEM. Kind of assay: Cytotoxicity against human vinblastin-resistant CEM cells assessed as growth inhibition after 72 hrs by MTT assay. The class given is functional. The gist of the method: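 CEMVbl-100 (vinblastine-selected CEM) was grown in RPMI-1640 with 0.1 µg/mL vinblastine. LoVoDoxo was grown in HAM's F12 with 0.1 µg/mL doxorubicin; parental CEM and LoVo were grown without drug. Media had 10% FBS. 5x10^3 cells were seeded, preincubated 24 h at 37 °C, then exposed 72 h to compound (DMSO <1%). Read-out was MTT; GI50 came from dose-response curves of ≥3 experiments. RI = GI50 resistant / GI50 parental.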

The subject of another assay is NCI-H522. In words: Cytotoxicity against human NCI-H522 cells assessed as growth inhibition after 72 hrs by MTT assay. Format: functional. As to conditions: NCI-H522, 72 h. The essentials:
as §1

The test system of a further assay is MDA-MB-231. In words: Cytotoxicity against human MDA-MB-231 cells assessed as growth inhibition after 72 hrs by MTT assay. As to conditions: MDA-MB-231, 72 h. The class given is functional.
Assay [6] deals with Jurkat. Kind of assay: Cell cycle arrest in human Jurkat cells assessed as accumulation at subG1 phase at 0.5 uM after 24 hrs by propidium iodide staining-based flow cytometry (reference value: 5.3%). Format: functional.
For assay [7], the target named is T1, DNA topoisomerase 1 (Homo sapiens) (UniProt P11387).
T1 sequence (whole entry): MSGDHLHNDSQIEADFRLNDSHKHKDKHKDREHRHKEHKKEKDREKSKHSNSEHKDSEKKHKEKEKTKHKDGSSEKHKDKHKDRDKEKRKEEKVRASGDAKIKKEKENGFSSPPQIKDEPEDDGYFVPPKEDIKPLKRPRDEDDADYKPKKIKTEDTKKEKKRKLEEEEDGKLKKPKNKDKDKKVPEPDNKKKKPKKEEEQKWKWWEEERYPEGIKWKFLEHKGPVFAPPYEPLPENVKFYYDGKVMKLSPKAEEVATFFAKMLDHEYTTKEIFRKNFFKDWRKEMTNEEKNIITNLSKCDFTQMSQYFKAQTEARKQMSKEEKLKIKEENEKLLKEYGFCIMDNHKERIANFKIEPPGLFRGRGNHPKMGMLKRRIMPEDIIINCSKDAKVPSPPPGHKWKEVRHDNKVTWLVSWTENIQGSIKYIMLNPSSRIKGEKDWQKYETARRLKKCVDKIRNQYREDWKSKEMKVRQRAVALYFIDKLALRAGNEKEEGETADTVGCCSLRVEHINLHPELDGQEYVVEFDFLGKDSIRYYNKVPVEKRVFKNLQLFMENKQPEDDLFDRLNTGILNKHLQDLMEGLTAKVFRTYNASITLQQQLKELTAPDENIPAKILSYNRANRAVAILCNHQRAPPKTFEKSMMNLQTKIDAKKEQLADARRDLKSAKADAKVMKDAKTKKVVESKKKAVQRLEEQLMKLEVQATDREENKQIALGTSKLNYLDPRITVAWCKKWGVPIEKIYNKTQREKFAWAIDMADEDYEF
In words: Inhibition of human DNA topoisomerase 1-mediated relaxation of supercoiled pBR322 plasmid DNA at 5 to 100 uM after 30 mins by agarose gel electrophoresis relative to untreated control. The gist of the method: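 Human topoisomerase I (10 units) was incubated with 0.250 µg supercoiled pBR322 and compound (5-100 µM) for 30 min at 37 °C. Buffer: 50 mM Tris-HCl pH 7.5, 50 mM KCl, 0.5 mM DTT, 10 mM MgCl2, 0.1 mM EDTA, 30 µg/mL BSA. Reactions were stopped with 1% SDS and proteinase K (50 µg/mL, 30 min). Samples ran on 0.8% agarose in TAE at 20 V overnight, then were post-stained with ethidium bromide.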

The subject of assay [8] is Jurkat. In words: Induction of apoptosis in human Jurkat cells assessed as loss of plasma membrane asymmetry at 250 to 500 nM after 6 hrs by annexin V-FITC/propidium iodide staining-based flow cytofluorimetric analysis. The class given is functional, cell-based. The essentials:
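Jurkat cells were incubated with 250 or 500 nM compound for 6 h or 24 h. They were then double-stained with Annexin V-FITC and propidium iodide and analysed by flow cytometry (488 nm excitation; emission 525 and 585 nm). Mean ± SEM of 3 experiments.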

The next assay deals with 786-0. Kind of assay: Cytotoxicity against human 786-0 cells assessed as growth inhibition after 72 hrs by MTT assay. The class given is functional. As to conditions: 786-0, 72 h.
Assay [9] relates to Jurkat. In words: Induction of apoptosis in human Jurkat cells assessed as caspase-9 activation at 500 nM after 6 hrs by plate reader analysis. Format: functional, cell-based. The essentials:
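Jurkat cells were treated with 500 nM compound for 6 h and 24 h, then lysed. Lysates were incubated with pNA-conjugated substrates: Ac-DEVD (caspase-3), Ac-IETD (caspase-8) and LEHD (caspase-9). pNA release was read at 405 nm and normalized to Bradford protein. Results are expressed as fold increase over untreated control.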

The subject of the next assay is SK-MEL-28. Kind of assay: Cytotoxicity against human SK-MEL-28 cells assessed as growth inhibition after 72 hrs by MTT assay. Format: functional. As to conditions: SK-MEL-28, 72 h. The gist of the method:
as §1

The text below walks through data of ChEMBL document CHEMBL3351507, “11H-Pyrido[3',2':4,5]pyrrolo[3,2-c]cinnoline and pyrido[3',2':4,5]pyrrolo[1,2-c][1,2,3]benzotriazine: two new ring systems with antitumor activity” (2014).

Calls of active or inactive are those of the source. No cut-off for these calls is given here.

For the compound `COc1ccc2c(c1)nnc1c3cccnc3[nH]c21`, the GI50 with Jurkat [1] is 90 nM; in assay [2] it was 2260 nM; in the assay with SR it was 31 nM; in the assay with MDA-MB-435, 1440 nM; with SK-MEL-5, 5850 nM; in assay [3], 7490 nM. The GI50 with BT-549 is 3430 nM; in the assay on HOP-92, 82 nM; in the assay on NCI-H460, 1930 nM; in assay [4], 2820 nM; with SNB-19 it was 7610 nM; in the assay with CCRF-CEM, 1020 nM. The GI50 in the assay on NCI-H522 stood at 1090 nM; in the assay with MDA-MB-231, 1420 nM; with 786-0, 510 nM; with SK-MEL-28 it was 11800 nM. For the same compound, the Activity in the assay with Jurkat [5] is recorded as 28.6%; with Jurkat [6], 39.8%. In addition, the result (in assay [7]; with Jurkat [9]) was Active. In addition, the outcome in the assay on Jurkat [8] was inactive.
Regarding `O=Nc1c2cccnc2n2nnc3ccc(Cl)cc3c12`, the GI50 in assay [2] was 960 nM; in the assay with SR, 17 nM; in the assay with MDA-MB-435, 1260 nM; in the assay with SK-MEL-5 it was 3820 nM; in assay [3], 3070 nM; in the assay on BT-549 it was 1780 nM. The GI50 with HOP-92 was determined as 100 nM; in the assay with NCI-H460, 1330 nM; in [4], 1830 nM; in the assay on SNB-19, 3180 nM; in the assay with NCI-H522, 950 nM; in the assay with MDA-MB-231, 680 nM. For the same compound, the GI50 with 786-0 was 840 nM; with SK-MEL-28, 1060 nM.
As to `COc1cc2nnc3c4cccnc4[nH]c3c2cc1OC`, the GI50 is 1430 nM in [2]; 39 nM in the assay on SR; 2230 nM with MDA-MB-435; 7330 nM in the assay on SK-MEL-5; 3320 nM in assay [3]; 3700 nM in the assay on BT-549. In addition, the GI50 with HOP-92 is 210 nM; in the assay on NCI-H460, 2460 nM; in assay [4], 2430 nM; in the assay on SNB-19 it was 2770 nM; with NCI-H522, 2050 nM; in the assay with MDA-MB-231 it was 2690 nM. Besides, the GI50 in the assay on 786-0 is 320 nM; in the assay with SK-MEL-28, 4490 nM.
`COc1ccc2c(c1)nnn1c3ncccc3c(N=O)c21`: the GI50 was 90 nM with Jurkat [1]; 3130 nM in [2]; 9 nM in the assay with SR; 1940 nM in the assay with MDA-MB-435; 5010 nM in the assay on SK-MEL-5; 8210 nM in [3]. Further, the GI50 in the assay with BT-549 was determined as 5060 nM; in the assay on HOP-92, 42 nM; in the assay with NCI-H460, 1670 nM; in assay [4] it was 3380 nM; in the assay on SNB-19, 6280 nM; in the assay with CCRF-CEM, 440 nM. In addition, the GI50 in the assay on NCI-H522 stood at 1250 nM; in the assay on MDA-MB-231, 1260 nM; in the assay on 786-0, 330 nM; in the assay with SK-MEL-28, 3480 nM. Moreover, the results for the Activity in the assay with Jurkat [5] and with Jurkat [6] were 27.2% and 39.1%, respectively. Besides, the result (in [7]; in the assay on Jurkat [9]) was Active. Moreover, the result in the assay with Jurkat [8] was inactive.
`COc1cc2nnn3c4ncccc4c(N=O)c3c2cc1OC`: the GI50 stood at 200 nM with Jurkat [1]; 1620 nM in assay [2]; 18 nM with SR; 2380 nM with MDA-MB-435; 12600 nM with SK-MEL-5; 4540 nM in assay [3]. For the same compound, the GI50 with BT-549 was determined as 5530 nM; in the assay with HOP-92 it was 39 nM; in the assay with NCI-H460, 2610 nM; in assay [4] it was 3310 nM; in the assay on SNB-19, 3840 nM; in the assay on CCRF-CEM, 510 nM. Also, the GI50 in the assay with NCI-H522 stood at 4010 nM; in the assay with MDA-MB-231, 2600 nM; with 786-0, 230 nM; with SK-MEL-28 it was 9100 nM. Moreover, the Activity in the assay on Jurkat [5] is recorded as 24.7%; in the assay with Jurkat [6], 21.7%. The result (in assay [7]; in the assay with Jurkat [9]) was Active. The outcome in the assay on Jurkat [8] was inactive.

One may read the GI50 as the concentration that inhibits growth by half.
